Data: ChEMBL document CHEMBL1150337, “Lavendamycin antitumor agents: structure-based design, synthesis, and NAD(P)H:quinone oxidoreductase 1 (NQO1) model validation with molecular docking and biological studies” (J Med Chem, 2008)

Columns and labels:
[1] = target: NAD(P)H dehydrogenase [quinone] 1 (Homo sapiens) (UniProt P15559); experiment: Activity of human recombinant NQO1 assessed as reduction of cytochrome c per mg of protein by spectrophotometric assay
Method in brief: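 Cytochrome c reduction followed at 550 nm as initial rates. Mix: cytochrome c 70 µm, NADH 1 mM, recombinant human NQO1 (0.1–3 µg) and lavendamycin analogue 25 µm in 1 mL Tris-HCl 25 mM pH 7.4 with 0.7 mg/mL BSA and 0.1% Tween-20. At least triplicate.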

BE-NQ [2] = experiment: Selectivity ratio of IC50 for NQO1 deficient human BE cells to IC50 for human BE-NQ cells expressing NQO1; assay type: functional
Method in brief: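 Ratio of MTT-derived IC50 in NQO1-deficient BE cells to IC50 in NQO1-transfected BE-NQ cells. IC50 was read from semilog plots of percent of control vs concentration.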

BE = experiment: Cytotoxicity against NQO1 deficient human BE cells after 4 to 5 days by MTT assay; assay type: functional, cell-based
Method in brief: (§1)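 Cells in MEM with Earle's salts, 10% FBS, 37 °C, 5% CO2. Seeded at 10000 cells/mL, attached overnight (16 h). Analogue in medium for 2 h, then fresh medium for 4–5 days. MTT (50 µg) added for 4 h, formazan dissolved in DMSO, absorbance read at 560 nm. IC50 (50% of control survival) taken from semilog plots of percent control vs concentration.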

BE-NQ [3] = experiment: Cytotoxicity against human BE-NQ cells expressing human NQO1 after 4 to 5 days by MTT assay; assay type: functional, cell-based; method in brief: as §1

NAD(P)H dehydrogenase [quinone] 1 (Homo sapiens), sequence (P15559 whole entry): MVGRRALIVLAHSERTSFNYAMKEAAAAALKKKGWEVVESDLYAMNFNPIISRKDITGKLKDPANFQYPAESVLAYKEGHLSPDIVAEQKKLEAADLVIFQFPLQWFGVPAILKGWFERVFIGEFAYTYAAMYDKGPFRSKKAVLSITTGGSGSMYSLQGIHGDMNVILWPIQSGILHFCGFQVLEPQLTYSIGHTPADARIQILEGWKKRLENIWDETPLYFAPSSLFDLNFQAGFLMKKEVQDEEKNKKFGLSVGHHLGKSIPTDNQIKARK

SMILES | Activity [1] [µmol/min/mg] | Ratio IC50 (BE-NQ [2]) | IC50 (BE) [µM] | IC50 (BE-NQ [3]) [µM]
COC(=O)c1cc2c([nH]c3ccccc32)c(-c2ccc3c(n2)C(=O)C(NC(=O)c2ccco2)=CC3=O)n1 | 7 | 1 | 49 | 47
N=C1C=C(O)c2ccc(-c3nc(C(N)=O)cc4c3[nH]c3ccccc34)nc2C1=O | – | 9 | – | –
NC1=CC(=O)c2ccc(-c3[nH]c(CO)cc4c5ccccc5nc3-4)nc2C1=O | – | 11 | – | –
CCC(C)NC(=O)c1cc2c([nH]c3ccccc32)c(-c2ccc3c(n2)C(=O)C(NC(C)=O)=CC3=O)n1 (configuration not stated) | 4.9 | – | > 50 | > 50
NC1=CC(=O)c2ccc(-c3nc(C(=O)OCCO)cc4c3[nH]c3ccccc34)nc2C1=O | 60 | 7 | 3.3 | 0.5
COC(=O)c1[nH]c(-c2ccc3c(n2)C(=O)C(=N)C=C3O)c2nc3ccccc3c-2c1C | – | 9 | – | –
CCCCCCCCOC(=O)c1cc2c([nH]c3ccccc32)c(-c2ccc3c(n2)C(=O)C(N)=CC3=O)n1 | – | 10 | – | –
CCCCNC(=O)c1cc2c([nH]c3ccccc32)c(-c2ccc3c(n2)C(=O)C(NC(C)=O)=CC3=O)n1 | 143 | 30 | 50 | 1.7
CCCC(=O)NC1=CC(=O)c2ccc(-c3nc(C(=O)OCCC(C)C)cc4c3[nH]c3ccccc34)nc2C1=O | 3.4 | – | > 50 | > 50
